HCT116 PTEN-null: PTEN-deleted cell growth suppression; HCT116 PTEN-null viability, CellTiter-Glo, 60 h; active compounds read low; 140,000 compounds, 1.2% hits; AID 827; viability, % at 10 µM;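 active means viability at or below a set limit, 4 SD under the median of all tested compounds, cut at about 3.7% in these data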;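 further: PTEN knockout HCT116 line with beta catenin targeted HCT116 as companion control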
Lung fibro prol: blocks proliferation of human lung fibroblasts. AID 719. 85,000 compounds, 1.1% hits. viability, % at 10 µM. LL 47 human lung fibroblast viability, ATP luminescence; active compounds read low;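 active means viability at or below 50% in the single dose screen; inactive means viability above 50%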;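 further: compound exposure lasted 72 h before the ATP readout; 100% = median luminescence of untreated cell-only wells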
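Material: human lung fibroblast line LL 47, low passage; Evaluation: viability percentage against median untreated-cell control; Buffer or medium: 15% FBS in IMEM; Incubation: 72 h compound exposure at 37 °C after overnight plating; Dosing: 0.1% DMSO in all compound wells; Measured by: CellTiter-Glo luminescence.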
H69AR growth 86K: growth inhibitors of human H69AR lung tumor cells. H69AR lung tumor viability, ATP luminescence, 72 h; active compounds read low. viability, % at 10 µM. 85,000 compounds, 6% hits. AID 598;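 active means viability at or below 40%; inactive means viability above 40%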;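 further: multidrug resistant small cell line overexpressing MRP-1 efflux transporter; 100% = mean luminescence of untreated control wells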
HUVEC inhibit: blocks proliferation of human endothelial cells; HUVEC proliferation, CellTiter-Glo luminescence, 72 h; active compounds read low; viability, % at 10 µM (by protocol); 86,000 compounds, 1.1% hits;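 active means viability at or below 30%; inactive means viability above 30%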;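 further: 100% = median luminescence of DMSO-only cell control wells on each plate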
PTK2B oligo ant: blocks oligomerization of human Pyk2 in cells; z-score (the deposit names both 25 µM and 10 µM); Q293 cells, Pyk2 FERM NanoBiT luminescence; active compounds read low; 99,000 compounds, 0.83% hits;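 active means Z-score of -3 or lower, scaled per plate to the spread of control and sample wells; inactive means z-score above -3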;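 further: negative z-score means lost luminescence so less FERM oligomerization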
Target sequence (Q14289 whole entry, looked up): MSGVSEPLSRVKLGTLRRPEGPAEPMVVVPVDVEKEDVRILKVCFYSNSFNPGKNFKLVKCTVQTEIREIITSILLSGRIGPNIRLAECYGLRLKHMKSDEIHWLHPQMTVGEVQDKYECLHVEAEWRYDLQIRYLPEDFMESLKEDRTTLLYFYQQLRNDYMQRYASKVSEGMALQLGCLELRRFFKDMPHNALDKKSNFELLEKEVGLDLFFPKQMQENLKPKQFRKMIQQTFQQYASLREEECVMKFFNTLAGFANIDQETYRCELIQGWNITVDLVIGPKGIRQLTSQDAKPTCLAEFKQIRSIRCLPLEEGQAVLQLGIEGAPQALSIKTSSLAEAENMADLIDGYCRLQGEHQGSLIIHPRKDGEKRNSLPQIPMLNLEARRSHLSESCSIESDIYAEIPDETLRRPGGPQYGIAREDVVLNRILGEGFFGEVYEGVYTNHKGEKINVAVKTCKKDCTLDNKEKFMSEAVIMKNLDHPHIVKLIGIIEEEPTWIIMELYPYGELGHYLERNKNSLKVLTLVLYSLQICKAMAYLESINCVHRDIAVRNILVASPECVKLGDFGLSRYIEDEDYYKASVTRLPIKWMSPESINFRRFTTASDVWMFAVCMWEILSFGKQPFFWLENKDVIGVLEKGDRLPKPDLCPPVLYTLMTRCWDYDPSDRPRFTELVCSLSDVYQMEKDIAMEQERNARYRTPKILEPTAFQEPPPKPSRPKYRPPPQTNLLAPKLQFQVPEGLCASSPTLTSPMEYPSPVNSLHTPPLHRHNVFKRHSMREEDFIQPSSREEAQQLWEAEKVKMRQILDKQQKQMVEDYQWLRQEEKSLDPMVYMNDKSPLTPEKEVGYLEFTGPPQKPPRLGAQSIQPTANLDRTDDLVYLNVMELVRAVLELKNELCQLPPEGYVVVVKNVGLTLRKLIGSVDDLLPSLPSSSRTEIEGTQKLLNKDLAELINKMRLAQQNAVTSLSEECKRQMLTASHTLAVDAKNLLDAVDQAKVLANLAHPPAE
HCT116 bCat-KO: beta-catenin-lacking colon tumor cell growth suppression; viability, % at 10 µM; AID 818; HCT116 beta-catenin knockout viability, CellTiter-Glo, 60 h; active compounds read low; 140,000 compounds, 1.5% hits;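 active means viability at or under a set limit, the compound median less 4 SD, cut at about 6% in these data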;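 further: 0% = Hyamine 1622 control at 20 µM and 100% = untreated cell control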
Starred values were filed as active, the others as inactive; . = no result given; ! = not confirmed by another sample. Only a selection was taken, and hits are over-represented in it overall.

SMILES	HCT116 PTEN-null	Lung fibro prol	H69AR growth 86K	HUVEC inhibit	PTK2B oligo ant	HCT116 bCat-KO
CCOC(=O)c1c(C)n(COCCO)c2ccc(O)cc12	105	94	72	96	1.1	116
CCCCCCn1c(=O)c(C(=O)Nc2c(C)n(C)n(-c3ccccc3)c2=O)c(O)c2ccccc21	.	62	12*	51	.	.
O=C1CSC2(CN3CCC2CC3)N1 (stereo not given)	108	98	105	92	0.23	101
Nc1c(C(=O)NCCc2ccccc2)c2nc3ccccc3nc2n1CCN1CCOCC1	1.9*	92	1.6*	55	1.9	1.7*
O=c1[nH]c2ccccc2o1	105	.	.	.	.	92
CCCCn1c(=O)c(C(=O)Nc2ccsc2C(=O)OC)c(O)c2ccccc21	3.1*	.	.	.	.	3.2*
C[C@@H]1O[C@@H](O[C@H]2C[C@@H](O)[C@]3(CO)[C@H]4[C@H](O)C[C@]5(C)[C@@H](C6=CC(=O)OC6)CC[C@]5(O)[C@@H]4CC[C@]3(O)C2)[C@H](O)[C@H](O)[C@H]1O	4	.	.	.	.	5.7*
O=C(C(Cc1ccccc1)NS(=O)(=O)c1ccc(F)cc1)N1CCC2(CC1)OCCO2 (stereo not given)	71	98	62	87	-0.87	84
CCCCn1c(N)c(C(=O)NCCN2CCOCC2)c2nc3ccccc3nc21	71	93	57	65	-1.8	74
CC(/C=N/NC(=O)c1n[nH]c2c1CCC2)=C\c1ccccc1	15	46*	23*	36	0.43	14
Cc1ccc2c(c1)CC1(CN2C)C(=O)NC(=O)N(c2ccc(C)c(C)c2)C1=O (stereo not given)	85	94	93	95	0.33	94
CCCCn1c(NC(=O)c2ccc(Br)o2)c(C(=O)OCC)c2nc3ccccc3nc21	90	.	.	.	.	82
Cc1cccc(N2CCc3c2nc2ccccc2c3N)c1	11	95	34*!	88	0.56	11
c1ccc2c(c1)[nH]c1cnccc12	99	96	89	94	.	94
COP(=S)(OC)SCN1C(=O)c2ccccc2C1=O	96	97	77	98	.	83
COc1ccc(CCNC(=O)c2c(N)n(CCN3CCOCC3)c3nc4ccccc4nc23)cc1	0.3*	79	22*	54	0.6	0.4*
CC12CCC3C(CC=C4CC(O)CCC43C)C1C/C(=C\c1cccc(F)c1)C2=O (stereo not given)	26	.	.	.	.	33
CCCCCn1c(=O)c(C(=O)Nc2ccncc2)c(O)c2ccccc21	.	49*	5.1*	69	.	.
CCC1CCCCN1CC(=O)c1ccc(OC(F)F)cc1 (stereo not given)	92	.	.	.	.	88
c1ccc2cc3cc4ccccc4cc3cc2c1	.	85	101	90	.	.
CC(C)=CCOc1c2occc2cc2ccc(=O)oc12	84	.	.	.	.	90
Cc1c2ccncc2c(C)c2c1[nH]c1ccccc12	0.9*	.	.	.	.	1.3*
COC(=O)c1c(C)n(Cc2ccc3c(c2)OCO3)c2ccc(O)cc12	75	95	78	74	-4*	80
C[C@H]1O[C@@H](O[C@H]2[C@@H](O)C[C@H](O[C@H]3[C@@H](O)C[C@H](O[C@H]4CC[C@@]5(C)[C@H](CC[C@@H]6[C@@H]5CC[C@]5(C)[C@@H](C7=CC(=O)OC7)CC[C@]65O)C4)O[C@@H]3C)O[C@@H]2C)C[C@H](O)[C@@H]1O	6	.	.	.	.	4.9*
CCOC(=O)c1c(C)n(Cc2ccco2)c2ccc(O)cc12	98	94	75	78	-1.4	103
SMILES	HCT116 PTEN-null	Lung fibro prol	H69AR growth 86K	HUVEC inhibit	PTK2B oligo ant	HCT116 bCat-KO
O=c1c(C=NCc2cccs2)c(O)n(C2CCCCC2)c(=O)n1C1CCCCC1	104	86	84	97	-1.9	110
CCCCCn1c(=O)c(C(=O)NCc2ccncc2)c(O)c2ccccc21	16	60	14*	67	-0.35	19
Nc1c2c(nc3sc4c(c13)CCCCC4)CCCC2	7	.	.	.	.	3.4*
CCOC(=O)c1c(C)n(Cc2ccc3c(c2)OCO3)c2ccc(O)cc12	84	94	94	82	-3.3*	82
C=CC1CN2CCC1CC2c1[nH]c2ccccc2c1CCO (stereo not given)	99	.	.	.	.	93
NC12CN3CN(CN(C3)C1)C2 (tested in a mixture with another compound)	98	101	104	96	0.03	99

High-throughput results: PubChem BioAssay, several laboratories
